CAL PDZ FP-1: inhibitors of human CAL PDZ peptide binding | Q9HD26 | purified CAL PDZ, TMR-peptide fluorescence polarization, 1 h | inhibition, % at 24.9 µM | hit rate 0.92% among 300,000;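 active = mean inhibition of at least 30% with at least half of replicates also reaching 30%; inconclusive = no clear call, values can overlap the other calls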;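 also: 0% = DMSO neutral control and 100% = excess unlabeled competitor peptide PRC23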
CDK5 p35 inh: inhibitors of human CDK5/p35 kinase. AID 488839. hit rate 0.01% among 330,000. Q00535+Q15078. Recombinant CDK5/p35, ADP-Glo luminescence, 60 min. inhibition, % at 10 µM;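 active = highest replicate inhibition of at least 50% and at least 75% of replicates reaching 50%; inconclusive = only one of the two criteria met; inactive = both criteria failed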;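 also: plate controls were DMSO neutral control for no effect and GW8510 at 10 µM for full effect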
Target sequence (Q00535 whole entry, looked up): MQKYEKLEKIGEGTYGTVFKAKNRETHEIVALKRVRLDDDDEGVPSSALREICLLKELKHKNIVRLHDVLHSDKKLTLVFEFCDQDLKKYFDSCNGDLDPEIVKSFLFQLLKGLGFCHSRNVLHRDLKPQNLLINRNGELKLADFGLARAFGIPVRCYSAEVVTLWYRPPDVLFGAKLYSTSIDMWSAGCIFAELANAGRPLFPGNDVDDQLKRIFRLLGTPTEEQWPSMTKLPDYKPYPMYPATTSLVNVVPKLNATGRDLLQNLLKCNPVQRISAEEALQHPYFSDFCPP
Target sequence (Q15078 whole entry, looked up): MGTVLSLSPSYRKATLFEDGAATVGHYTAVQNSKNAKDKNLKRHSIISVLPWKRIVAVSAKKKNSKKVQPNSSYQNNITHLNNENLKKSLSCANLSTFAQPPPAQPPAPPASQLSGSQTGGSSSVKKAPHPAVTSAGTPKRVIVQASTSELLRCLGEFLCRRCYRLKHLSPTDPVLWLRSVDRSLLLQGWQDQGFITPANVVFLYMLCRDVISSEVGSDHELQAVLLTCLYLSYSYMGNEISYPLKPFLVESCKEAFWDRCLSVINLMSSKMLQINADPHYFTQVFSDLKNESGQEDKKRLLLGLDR
C2C12 statin: suppression of simvastatin myotoxicity. rescue of ATP level, % at 7.49 µM. hit rate 0.78% among 330,000. C2C12 myotubes + simvastatin, ATP luminescence, 48 h; scaled: DMSO 0, geranylgeraniol control 100;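 active = mean ATP rescue above about 67%, or every replicate alone reaching that limit, limit read from the data, passing the limit was not always enough; inconclusive = no clear call, values can overlap the other calls; inactive = mean under the limit and some replicate under it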;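 also: myotubes were challenged with 10 µM simvastatin during compound exposure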
S100A4 inh HTS: S100A4-myosin IIA interaction inhibition. P26447. S100A4/TAMRA-MyoIIA peptide fluorescence polarization. inhibition, % at 10.7 µM. hit rate 0.14% among 360,000;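 active = mean inhibition of at least 70% across replicates, with every replicate also reaching that level; inconclusive = mean inhibition reaches 70% but some replicates fall short; inactive = mean inhibition below 70%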
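Test system: S100A4 monomer protein; Medium: HEPES pH 7.2 with CaCl2, KCl, NaCl, DTT, Triton; Probe or stimulus: TAMRA-labelled myosin IIA heavy-chain peptide probe, 5 nM; Doses: one dose per compound; Times: polarization read 5 min after assay mix addition, stable 5–60 min; Benchmarks: neutral control DMSO, positive control TFP.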
dFosB act-1: activators of mouse delta FosB homodimer; activation, % at 25 µM; purified delta FosB, TAMRA-CDK5 oligo fluorescence polarization; percent of positive-control signal above neutral wells; AID 493131; P13346; hit rate 0.99% among 340,000;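 active = mean activation above about 17%, with every replicate also reaching it, limit read from the data, passing the limit was not always enough; inconclusive = only one of the two conditions met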
CAL PDZ FP-2: inhibitors of human CAL PDZ peptide binding; Q9HD26; purified CAL PDZ, TMR-peptide fluorescence polarization, 1 h; inhibition, % at 20 µM; hit rate 0.02% among 330,000; AID 504414;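 active = highest replicate inhibition of at least 40%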;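 also: plate controls were DMSO neutral control wells for no effect and unlabeled competitor peptide control wells for full effect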
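System: tagged CAL PDZ domain. Schedule: 1 h room-temperature incubation prior to read. Signal: fluorescence polarization (mP). Measure: percent inhibition from loss of millipolarization.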
dFosB act-2: enhances mouse delta FosB homodimer binding to DNA. shares compounds with dFosB act-1. purified delta FosB, TAMRA-CDK5 oligo fluorescence polarization; normalised: neutral wells 0, positive control 100. activation, % at 24.9 µM. 2,400 tested, under 10 active. AID 588690;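 active = highest replicate activation at or above 34% and every replicate reaching that threshold; inconclusive = meets only one of the two criteria; inactive = meets neither criterion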;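 also: higher polarization means more probe DNA bound by delta FosB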
Starred values were filed as active, the others as inactive; u = inconclusive; x = no result given. Sampled rows, rich in hits. Any-hit rate of the full collection: about 2%.

SMILES | CAL PDZ FP-1 | CDK5 p35 inh | C2C12 statin | S100A4 inh HTS | dFosB act-1 | CAL PDZ FP-2 | dFosB act-2
CCc1c(C)c(C#N)c2nc3ccccc3n2c1NCCN(C)C | -3 | -2 | -7 | x | 21* | 0 | -2
Cc1cccn2c(=O)c3cc(C#N)c(=N)n(CCCN4CCOCC4)c3nc12 | -3 | 0 | 5 | x | -3 | -1 | x
CCOc1nc(NCc2ccco2)nc(Nc2ccc(OC)cc2)n1 | -1 | 0 | -3 | x | 0 | -2 | x
COc1cc(OC)cc(C(=O)NNC(=O)c2ccccn2)c1 | -4 | -1 | -4 | -2 | -6 | -2 | x
CC(=O)N(CCc1ccccc1)Cc1cc2cc(C)ccc2[nH]c1=O | -4 | 3 | 12 | -4 | -5 | 0 | x
Cc1ccc(C)c(N2CCN(C(=O)Cn3c(=O)oc4cc(S(=O)(=O)N5CCCC5)ccc43)CC2)c1 | x | -3 | 0 | -7 | 35* | -1 | 2
CN(C)C(=O)c1ccc(-c2ccccc2[C@@H]2[C@@H](CO)N(C(=O)C3CCC3)[C@H]2C#N)cc1 | x | x | x | 9 | x | x | x
CC(C)(C)NC(=O)N1CCC(CO)(Cc2ccccc2Cl)CC1 | -13 | -2 | 4 | -1 | -6 | -2 | x
COc1ccc(-n2cnc3scc(-c4ccc(OC)c(OC)c4)c3c2=O)cc1 | 5 | 0 | -17 | -4 | -1 | -3 | x
CC(C)[C@@H]1CN=C(N)N1C[C@@H]1CCCN1C[C@H](C)N1C[C@@H](Cc2ccccc2)N(CCc2ccc(Cl)c(Cl)c2)C1=N | -8 | 3 | -6 | x | 20* | -2 | -1
COc1ccc(/C=C/C(=O)OCC(=O)Nc2ccc3c(c2)OCO3)cc1 | 8 | -1 | -4 | -4 | 28* | 0 | -9
Cc1cc(NC(=O)COC(=O)c2oc3c(ccc4ccccc43)c2C)no1 | -3 | 1 | 5 | 1 | -7 | -1 | x
Cc1ccc(C(=O)OC2OC(=O)C(Cl)=C2N2CCOCC2)cc1 (stereo not given) | -1 | x | x | x | 0 | 1 | x
CCNC(=O)c1c(NC(=O)C2COc3ccccc3O2)sc2c1CCCC2 (stereo not given) | -4 | -2 | x | x | 27* | 0 | -2
COc1ccc(OC)c(NC(=S)NCC(c2cccnc2)N2CCOCC2)c1 (stereo not given) | -1 | -5 | 9 | -1 | 1 | 0 | x
CO[C@@H]1CC[C@H]2CCOc3c(C#N)cccc3C(=O)N(C)C[C@@H](c3ccccc3)CC(=O)N(C)C[C@H]1O2 | x | x | -2 | 16 | x | x | x
Cc1cc(C)c(-c2cc(NC(=O)COC(=O)c3ccc(NC(=O)CC#N)cc3)n(-c3ccccc3)n2)cc1C | -2 | -3 | -10 | -6 | 51* | 0 | 2
Cc1cccc(C(=O)N/N=C2\CS(=O)(=O)N(C)c3ccsc32)c1 | -2 | -1 | -34 | -2 | 26* | -3 | 1
Cc1noc(C)c1S(=O)(=O)Nc1cccc2c1O[C@@H](CN(C)Cc1ccc(C(=O)Nc3ccccc3N)cc1)[C@@H](C)CN([C@H](C)CO)C2=O | x | x | x | 4 | x | x | x
O=C(COc1ccc(Cl)cc1Cl)Nc1ccc(-c2ccc(N3CCOCC3)nn2)cc1 | -1 | 0 | -38 | -1 | 42* | -2 | 0
O=C(Nc1cccc(-c2cn3cccnc3n2)c1)c1ccc(Br)o1 | -14 | -2 | -1 | -3 | 19* | -4 | 7
Cc1cc(NC(=O)CSc2nc(N)c(NC(=O)c3ccccc3F)c(=O)[nH]2)no1 | 1 | 0 | -31 | 1 | 22* | -3 | 6
O=C(NC1CC1)c1scc2c1OCCO2 | 0 | 0 | -11 | x | 6 | 2 | x
COc1ccc(S(=O)(=O)N2CCN(c3nc(-c4cccnc4)nc4ccccc34)CC2)cc1 | 1 | 0 | -15 | -14 | 18* | -1 | -1
O=C(N/N=C/c1ccncc1)c1cccc(S(=O)(=O)Nc2ccc(Cl)cc2)c1 | -5 | -2 | x | 5 | 45* | -6 | -1
Cc1ccc(C(C)NC(=O)Cc2cccs2)c(C)c1 (stereo not given) | 0 | 3 | 3 | 4 | -1 | 24 | x
O=[N+]([O-])c1ccc(OCCOc2ccccc2/C=N/n2cnnc2)cc1 | -5 | 0 | 6 | -8 | 36* | -3 | 5

High-throughput results: PubChem BioAssay, Broad Institute
